Test results as given in ChEMBL document CHEMBL1123673, “Comparison of aminoglycoside antibiotics with respect to uptake and lethal activity in Escherichia coli” (J Med Chem, 1987).

Experiments:
Escherichia coli [1] = test: Concentration required for half maximum rate of enhanced [3H]DHS (Dihydrostreptomycin) uptake in Escherichia coli K12 (ATCC 25868)was estimated from dose-response curves; type: functional
In short: (§1)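 Cultures in tryptone-peptone broth at 37 °C with shaking, grown from OD600 ~0.05 to 0.20, then preexposed to antibiotic for 20 min at 37 °C. Cells pelleted, resuspended in equal volume fresh broth, pulsed 5.0 min at 37 °C with [3H]DHS (1.0 µCi/mL, 3.8 Ci/mmol). Samples filtered, washed with 0.1 M LiCl, scintillation counted. C50 = half-maximal rate estimated from dose-response curves.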

[2] = (§2) Percent killing of the total Escherichia coli K12 (ATCC 25868) cells at the C50 concentration was determined.; type: ADME
[3] = (§3) Lethal dose required to kill 90% of the Escherichia coli K12 (ATCC 25868) cell population; type: ADME
In short: (§4)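 E. coli K12 in tryptone-peptone broth at 37 °C, OD600 0.20, exposed 20 min at 37 °C to antibiotic; pellets resuspended to OD600 0.10–0.15 in TPB, serially diluted, plated on tryptone-peptone agar, colonies counted after overnight at 37 °C. Value is the concentration killing 90% of the population.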

Escherichia coli [4] = test: Estimated rate of [3H]DHS uptake in Escherichia coli K12 (ATCC 25868); type: functional; design: unit not given here; in short: as §1
Escherichia coli [5] = tested on: Escherichia coli;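 also: escherichia coli cells, read-out is the rate of enhanced [3H]DHS uptake, C50 being the level that yields half of the maximal rate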
Escherichia coli [6] = test: Estimated rate of [3H]DHS (Dihydrostreptomycin) uptake in Escherichia coli K12 (ATCC 25868) [pmol/min (optical density unit)E-1] at the C50 was determined.; type: functional; in short: as §1
Escherichia coli [7] = test: Estimated rate of [3H]DHS (Dihydrostreptomycin) uptake in Escherichia coli K12 (ATCC 25868) [pmol/min (optical density unit)E-1] at the C50 was determined.; OD means optical density; type: functional
In short: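 E. coli K12 grown in tryptone-peptone broth at 37 °C with shaking to OD600 0.20, preexposed 20 min at 37 °C to antibiotic across a dose range; cells pelleted, resuspended in TPB, given [3H]DHS (1.0 µCi/mL, 3.8 Ci/mmol) for 5.0 min at 37 °C; filtered, washed with 0.1 M LiCl, scintillation counted. Rate read at C50 (half-maximal induced rate) from dose-response curves.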

[8] = as §3; type: functional; in short: as §4
[9] = as §2; type: functional
Escherichia coli [10] = test: Estimated rate of [3H]DHS (Dihydrostreptomycin) uptake in Escherichia coli K12 (ATCC 25868) [pmol/min (optical density unit)E-1] at the C50 was determined;OD means optical density; type: functional; in short: as §1
[11] = (§5) Percent killing of the total Escherichia coli K12 (ATCC 25868)cells at the C50 concentration was determined.; type: ADME
[12] = as §5; type: functional

Row | Molecule | Kill at C50 [2] [%] | LD90 [3] [µM] | Uptake at C50 (Escherichia coli [4]) | C50 (Escherichia coli [5]) [µM] | other results
1 | CNC1C(OC2OC(CO)C(N)C(O)C2O)OC2CC(NC(=O)C(O)CCN)C(OC3C(N)CC(N)C(O)C3O)OC2C1O (centres undefined) | 93 | 0.72 | 2.6 |  | C50 (Escherichia coli [1]): 0.84 µM
2 | CNC1C(OC2OC(CO)C(N)C(O)C2O)OC2CC(NC(=O)CN)C(OC3C(N)CC(N)C(O)C3O)OC2C1O (centres undefined) | 53 | 0.83 | 3.3 | 0.45 | 
3 | NCC1CCC(N)C(OC2C(N)CC(N)C(OC3OC(CO)C(O)C(N)C3O)C2O)O1 (centres undefined) | 74 | 0.89 | 8.1 |  | 
4 | CNC1C(OC2OC(CO)C(N)C(O)C2O)OC2CC(N)C(OC3C(N)CC(NC(=O)CN)C(O)C3O)OC2C1O (centres undefined) | 94 | 0.84 | 2.1 |  | C50 (Escherichia coli [1]): 1.1 µM
5 | NCC1OC(OC2C(N)CC(NC(=O)C3(O)CNC3)C(OC3OC(CO)C(O)C(N)C3O)C2O)C(N)CC1O (centres undefined) | 50 | 0.63 | 4.4 | 0.12 | 
6 | COC1C(O)C(N)C(OC2OC([C@H](C)N)CCC2N)C(O)C1N(C)C(=O)CN (some centres undefined) | 93 | 0.7 | 5.6 | 0.86 | 
7 | CNC1C(O)C(OC2C(N)CC(N)C(OC3OC(C(C)N)CCC3N)C2O)OCC1(C)O (centres undefined) | 98 | 0.14 |  |  | C50 (Escherichia coli [1]): 0.26 µM; Uptake at C50 (Escherichia coli [6]): 6.5
8 | NC[C@H]1O[C@H](O[C@@H]2[C@@H](O)[C@H](O[C@@H]3[C@H](O)[C@H](N)C[C@@H](N)[C@H]3O[C@H]3O[C@@H](CO)[C@@H](O)C[C@@H]3N)O[C@@H]2CO)[C@@H](N)[C@@H](O[C@H]2O[C@H](CO)[C@@H](O)[C@H](O)[C@@H]2O)[C@@H]1O | 78 | 0.88 | 4.4 | 0.57 | 
9 | NCC1OC(OC2C(N)CC(NC(=O)C3(O)CCNC3)C(OC3OC(CO)C(O)C(N)C3O)C2O)C(N)CC1O (centres undefined) | 65 | 0.31 | 4.4 | 0.12 | 
10 | CNC1C(OC2OC(CO)C(N)C(O)C2O)OC2CC(N)C(OC3C(N)CC(NC(=O)C(O)CCN)C(O)C3O)OC2C1O (centres undefined) | 53 | 1.2 | 2.4 |  | C50 (Escherichia coli [1]): 0.39 µM
11 | CN(C)[C@@H]1C(O)=C(C(N)=O)C(=O)[C@@]2(O)C(O)=C3C(=O)c4c(O)cccc4[C@@](C)(O)[C@H]3C[C@@H]12 |  |  |  | > 50 | 
12 | CN1C(NC2OC(CO)C(OC(N)=O)C(O)C2NC(=O)CC(N)CCCN)=N[C@@H]2[C@H](O)CNC(=O)[C@H]21 (some centres undefined) |  |  | 4.1 | 0.1 | 
13 | CN[C@@H]1[C@H](O)[C@H](NC)[C@H]2O[C@@]3(O)C(=O)C[C@@H](C)O[C@H]3O[C@@H]2[C@H]1O |  |  |  | > 10 | 
14 | CN[C@H]1C[C@@H](N)[C@H](O)[C@@H](O[C@@H]2O[C@H](CO)[C@H](O)[C@H]3O[C@@]4(O[C@H]23)O[C@H]([C@H](N)CO)[C@H](O)[C@H](O)[C@H]4O)[C@@H]1O |  |  |  | > 50 | 
15 | NCCCCNCCCN |  |  |  | > 50 | 
16 | NC[C@@H]1O[C@@H](O[C@H]2[C@H](O)[C@@H](O[C@H]3O[C@H](CO)[C@@H](O)[C@H](N)[C@H]3O)[C@H](N)C[C@@H]2N)[C@@H](O)[C@H](O)[C@H]1O |  |  | 3.5 | 0.95 | 
17 | O=C(N[C@H](CO)[C@H](O)c1ccc([N+](=O)[O-])cc1)C(Cl)Cl |  |  |  | > 50 | 

Row | Molecule | Kill at C50 [2] [%] | LD90 [3] [µM] | Uptake at C50 (Escherichia coli [4]) | C50 (Escherichia coli [5]) [µM] | other results
18 | 4-Amino-N-[5-amino-4-(3-amino-6-aminomethyl-4,5-dihydroxy-tetrahydro-pyran-2-yloxy)-3-(3,4-dihydroxy-5-hydroxymethyl-tetrahydro-furan-2-yloxy)-2-hydroxy-cyclohexyl]-2-hydroxy-butyramide (Butirosin) |  |  | 4 | 0.13 | 
19 | NCC[C@H](O)C(=O)N[C@@H]1C[C@H](N)[C@@H](O[C@H]2O[C@H](CN)[C@@H](O)[C@H](O)[C@H]2O)[C@H](O)[C@H]1O[C@H]1O[C@H](CO)[C@@H](O)[C@H](N)[C@H]1O (stereo in doubt) |  |  |  | 0.21 | Uptake at C50 (Escherichia coli [7]): 4.7
20 | NCC[C@H](O)C(=O)N[C@@H]1C[C@H](N)[C@@H](O[C@H]2O[C@H](CN)[C@@H](O)[C@H](O)[C@H]2O)[C@H](O)[C@H]1O[C@H]1O[C@H](CO)[C@@H](O)[C@H](N)[C@H]1O (stereo in doubt) [AMIKACIN] |  |  |  |  | LD90 [8]: 0.32 µM; Kill at C50 [9]: 76%
21 | CN[C@@H]1[C@@H](O[C@H]2O[C@H](CO)[C@@H](N)[C@H](O)[C@H]2O)OC2C[C@@H](N)[C@@H](O[C@H]3[C@H](O)[C@@H](O)[C@H](N)C[C@@H]3N)OC2[C@@H]1O (some centres undefined) [APRAMYCIN] | 95 | 0.67 |  | 0.87 | Uptake at C50 (Escherichia coli [10]): 4
22 | NC[C@H]1O[C@H](O[C@H]2[C@H](O)[C@@H](O[C@H]3O[C@H](CO)[C@@H](O)[C@H](N)[C@H]3O)[C@H](N)C[C@@H]2N)[C@H](N)[C@@H](O)[C@@H]1O [BEKANAMYCIN] |  | 1.1 | 6.8 | 0.27 | Kill at C50 [11]: 31%
23 | NC[C@@H]1O[C@H](O[C@H]2[C@@H](O)[C@H](O[C@@H]3[C@@H](O)[C@H](N)C[C@H](N)[C@H]3O[C@H]3O[C@H](CN)[C@@H](O)[C@H](O)[C@H]3N)O[C@@H]2CO)[C@H](N)[C@@H](O)[C@@H]1O [FRAMYCETIN] | 82 | 0.46 | 1.6 | 0.34 | 
24 | CN[C@@H]1[C@@H](O)[C@@H](O[C@@H]2[C@@H](O)[C@H](O[C@H]3O[C@H]([C@@H](C)NC)CC[C@H]3N)[C@@H](N)C[C@H]2N)OC[C@]1(C)O [GENTAMICIN C1] | 85 | 0.25 |  | 0.21 | Uptake at C50 (Escherichia coli [7]): 5.5
25 | NC[C@H]1O[C@H](O[C@H]2[C@H](O)[C@@H](O[C@H]3O[C@H](CO)[C@@H](O)[C@H](N)[C@H]3O)[C@H](N)C[C@@H]2N)[C@H](O)[C@@H](O)[C@@H]1O [KANAMYCIN A] | 93 | 0.85 |  |  | 
26 | NC[C@@H]1O[C@H](O[C@H]2[C@@H](O)[C@H](O[C@@H]3[C@@H](O)[C@H](N)C[C@H](N)[C@H]3O[C@H]3O[C@H](CO)[C@@H](O)C[C@H]3N)O[C@@H]2CO)[C@H](N)[C@@H](O)[C@@H]1O[C@H]1O[C@H](CO)[C@@H](O)[C@H](O)[C@@H]1O [LIVIDOMYCIN] |  | 0.87 | 5.5 | 0.18 | Kill at C50 [11]: 40%
27 | CCN[C@@H]1C[C@H](N)[C@@H](O[C@H]2OC(CN)=CC[C@H]2N)[C@H](O)[C@H]1O[C@H]1OC[C@](C)(O)[C@H](NC)[C@H]1O [NETILMICIN] | 86 | 0.38 | 5.8 | 0.32 | 
28 | NC[C@@H]1O[C@H](O[C@H]2[C@@H](O)[C@H](O[C@@H]3[C@@H](O)[C@H](N)C[C@H](N)[C@H]3O[C@H]3O[C@H](CO)[C@@H](O)[C@H](O)[C@H]3N)O[C@@H]2CO)[C@H](N)[C@@H](O)[C@@H]1O [PAROMOMYCIN] |  | 0.78 | 3.9 | 0.32 | Kill at C50 [11]: 61%
29 | NC[C@H]1O[C@H](O[C@H]2[C@H](O[C@@H]3O[C@H](CO)[C@@H](O)[C@H]3O)[C@@H](O)[C@H](N)C[C@@H]2N)[C@H](N)[C@@H](O)[C@@H]1O [RIBOSTAMYCIN] | 99 | 0.17 | 2.6 | 1.2 | 
30 | CN[C@@H]1[C@@H](O)[C@@H](O[C@@H]2[C@@H](O)[C@H](O[C@H]3OC(CN)=CC[C@H]3N)[C@@H](N)C[C@H]2N)OC[C@]1(C)O [SISOMICIN] | 77 | 0.49 | 7 | 0.31 | 
31 | CN[C@@H]1[C@H](O[C@H]2[C@H](O[C@H]3[C@H](O)[C@@H](O)[C@H](N=C(N)N)[C@@H](O)[C@@H]3N=C(N)N)O[C@@H](C)[C@]2(O)C=O)O[C@@H](CO)[C@H](O)[C@H]1O [STREPTOMYCIN] |  |  | 5.8 | 0.34 | Kill at C50 [12]: 88%; LD90 [8]: 0.36 µM
32 | NC[C@H]1O[C@H](O[C@H]2[C@H](O)[C@@H](O[C@H]3O[C@H](CO)[C@@H](O)[C@H](N)[C@H]3O)[C@H](N)C[C@@H]2N)[C@H](N)C[C@@H]1O [TOBRAMYCIN] |  | 0.71 | 8.3 |  | C50 (Escherichia coli [1]): 0.24 µM; Kill at C50 [11]: 54%
33 | GENTAMICIN [listing 1 of 2 here] |  | 0.43 |  |  | Kill at C50 [11]: 72%
34 | GENTAMICIN [listing 2 of 2 here] |  |  | 7.3 | 0.24 | 
